The values that follow come from article PMC2229406 (The Journal of General Physiology, 1998).

Values joined by “and” are separate entries in the source; they are usually repeats but may differ in a detail not shown here. Equal entries are not always repeated. Where two headings read alike, the source gives them in different places.

Test [1] has as its system sheep cardiac ryanodine receptor (RyR) channel. The following applies: ref Tinker et al., 1996, cited from earlier work.
Test [2] shares this test system. The class given is biochemical. An outline of the steps: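 CHAPS-solubilized RyR from sheep ventricular heavy SR (30/40% sucrose interface) was reconstituted into liposomes and fused into phosphatidylethanolamine/n-decane bilayers. Both chambers held 610 mM K+, 20 mM HEPES pH 7.4 and 10 μM contaminant Ca2+, with 100 μM EMD 41000 cis. Single channels only, at 21 ± 2°C. Ryanoid added cytosolically; steady-state runs ≥6 min at +40 mV. Pmod = modified/(modified+unmodified) time; single-site nonlinear regression; mean ± SEM.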

The mark [3] stands for this setting: +40 mV, 500 nM cytosolic, 20 min recording, single exponential fit.

As to `CC(C)[C@@]1(O)[C@@H](O)[C@@]2(O)[C@@]3(C)C[C@]4(O)O[C@@]5([C@H](O)[C@@H](C)CC[C@]35O)[C@@]2(O)[C@]14C` [ryanodol], in test [1] (+60 vs −60 mV), the “voltage dependence of channel modification” value is “more likely to occur and are longer lasting at a holding potential of +60 than −60 mV”. Besides, the “amplitude of reduced conductance state, of the normal unmodified conductance” value in test [1] is reported as approximately 70%.
In the case of 21-amino-9α-hydroxy-ryanodine, the “mean P o ± SEM in unmodified periods” value was 0.62 ± 0.15 in test [2] (50 nM ryanoid, +40 mV, n = 5); 0.71 ± 0.16 in test [2] (100 nM ryanoid, +40 mV, n = 5); 0.70 ± 0.16 in test [2] (300 nM ryanoid, +40 mV, n = 5); 0.56 ± 0.16 in test [2] (500 nM ryanoid, +40 mV, n = 5); 0.73 ± 0.15 in test [2] (700 nM ryanoid, +40 mV, n = 4); 0.73 ± 0.15 in test [2] (900 nM ryanoid, +40 mV, n = 4). The “mean P o ± SEM in unmodified periods” value in test [2] (holding potential +20 mV, 500 nM ryanoid, n = 7) was found to be 0.65 ± 0.09; in test [2] (holding potential +40 mV, 500 nM ryanoid, n = 7), 0.69 ± 0.09; in test [2] (holding potential +60 mV, 500 nM ryanoid, n = 7) it was 0.45 ± 0.06; in test [2] (holding potential −20 mV, 500 nM ryanoid, n = 6) it was 0.62 ± 0.15; in test [2] (holding potential −40 mV, 500 nM ryanoid, n = 5) it was 0.73 ± 0.13; in test [2] (holding potential −60 mV, 500 nM ryanoid, n = 5) it was 0.78 ± 0.17. The “modification of channel function, luminal addition” value in test [2] (500 nM at the luminal face, +60 or −60 mV, n = 6) was “no modification of gating or conductance”. The “total valency / total voltage dependence (z on + z off)” value in test [2] (500 nM cytosolic) was 1.98 and 2. The “interaction with the channel at −60 mV” value in test [2] (500 nM cytosolic, −60 mV) was “no discernible modified-conductance events”. In addition, the “k on, intercept of regression line vs P o” value in test [2] (700 nM cytosolic, +40 mV) amounted to 0.02 ± 0.02 s⁻¹. Moreover, the “k on, slope vs P o” value in test [2] (700 nM cytosolic, +40 mV, range P o = 0–1) worked out at 0.97 ± 0.05 s⁻¹. Also, the “mean dwell time in the modified state (τmod)” value in test [2] (setting [3]) was 4.21 s. Moreover, the “mean dwell time in the unmodified state (τunmod)” value in test [2] (setting [3]) is 0.95 s. Further, the “K d from P mod vs concentration” value in test [2] (+40 mV, 50-900 nM cytosolic, single-site binding scheme, nonlinear regression) is 105 nM. In addition, the “apparent rate constant for dissociation, mean value” in test [2] (+40 mV, independent of concentration) came to 0.24 ± 0.01 s⁻¹. Besides, in test [2] (Boltzmann fit of P mod vs holding potential, 500 nM cytosolic), the “z, voltage dependence of occurrence of the modified state” value is on record as 2.16. Also, the Hill slope (commonly a measure of the steepness of the concentration-response curve) in test [2] (P mod vs concentration, +40 mV) is 0.99. Besides, the “slope of ln(rate constant) vs ln(concentration)” value in test [2] (association, +40 mV) was found to be 0.975. Besides, the modified conductance in test [2] (cursors at center of noise, 610 mM K+, SEM, n = 14) is given as 354 ± 6 pS. Besides, the “mean fractional conductance ± SEM” value in test [2] (holding potential 20 mV, n = 10) is listed as 0.438 ± 0.004; in test [2] (holding potential 40 mV, n = 10), 0.440 ± 0.003; in test [2] (holding potential 60 mV, n = 10), 0.462 ± 0.003; in test [2] (holding potential −20 mV, n = 10), 0.437 ± 0.005; in test [2] (holding potential −40 mV, n = 6) it was 0.442 ± 0.002. In test [2] (modified conductance as proportion of unmodified conductance (813 pS)), this compound displayed a fractional conductance of 0.44. In addition, the Kd in test [2] (read-out: apparent K d derived from the rate constants, +40 mV) worked out at 111 nM. In addition, the z off in test [2] (slope of ln(K off) vs holding potential, 500 nM cytosolic) turned out to be 0.87. In test [2] (slope of ln(K on) vs holding potential, 500 nM cytosolic), this compound registered a z on of 1.11.
